In ChEMBL document CHEMBL2384906, “Biological activity, design, synthesis and structure activity relationship of some novel derivatives of curcumin containing sulfonamides” (Eur J Med Chem, 2013):
Values after ≈ are worked out from the molar mass of the structure shown. Active and inactive are the calls of the source. The rule behind the calls is not given here.

Tests used:
Aspergillus flavus [1] = assay: Antifungal activity against Aspergillus flavus MTCC 1021 assessed as zone of inhibition at 20 uM after 48 hrs by disc diffusion method; type: functional; conditions: MTCC 1021, 48 h, read-out: IZ
Procedure, shortened: (§1)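 Spores from 4-day potato dextrose agar cultures, suspended in sterile water at 1.5 × 10⁵ CFU/mL. 0.2 mL was spread on potato dextrose agar. 5 mm filter-paper discs soaked with test compound were laid on the lawn. Incubation was 48 h at 28 °C, then the inhibition zone was measured in mm. Fluconazole was the positive control and acetone the negative control.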

Curvularia lunata [2] = assay: Antifungal activity against Curvularia lunata MTCC 581 assessed as zone of inhibition at 40 uM after 48 hrs by disc diffusion method; type: functional; conditions: MTCC 581, 48 h, read-out: IZ; procedure, shortened: as §1
Trichoderma viride [3] = assay: Antifungal activity against Trichoderma viride MTCC 1107 after 48 hrs; type: functional; conditions: MTCC 1107, 48 h
Aspergillus niger [4] = assay: Antifungal activity against Aspergillus niger MTCC 1108 assessed as zone of inhibition at 20 uM after 48 hrs by disc diffusion method; type: functional; conditions: MTCC 1108, 48 h, read-out: IZ; procedure, shortened: as §1
Pseudomonas aeruginosa [5] = assay: Antimicrobial activity against Pseudomonas aeruginosa ATCC 15499 after 24 hrs by broth micro serial dilution method; type: functional; conditions: ATCC 15499, 24 h
Procedure, shortened: (§2)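 This was broth microdilution in autoclaved Mueller-Hinton broth. 150 µL of compound per well was serially diluted […], and 50 µL of test organism was added. Plates were incubated 24 h at 37 °C and optical density was read.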

Escherichia coli [6] = assay: Antimicrobial activity against Escherichia coli ATCC 35218 after 24 hrs by broth micro serial dilution method; type: functional; conditions: ATCC 35218, 24 h; procedure, shortened: as §2
Trichoderma viride [7] = assay: Antifungal activity against Trichoderma viride MTCC 1107 assessed as zone of inhibition at 20 uM after 48 hrs by disc diffusion method; type: functional; conditions: MTCC 1107, 48 h, read-out: IZ; procedure, shortened: as §1
HepG2 = assay: Cytotoxicity against human HepG2 cells after 24 hrs by MTT assay; type: functional, cell-based
Procedure, shortened: (§3)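 The MTT assay seeded 5 × 10⁴ cells per well and grew them 24 h in RPMI 1640 with compound at 2.5–200 µM. Medium without cells was the blank and adriamycin the positive control. MTT was added for 4 h at 37 °C, formazan was solubilised, and absorbance was read at 570 nm. IC50 is the concentration that cuts viability 50% against untreated cells.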

Staphylococcus aureus [8] = assay: Antimicrobial activity against Staphylococcus aureus ATCC 11632 after 24 hrs by broth micro serial dilution method; type: functional; procedure, shortened: as §2
Curvularia lunata [9] = assay: Antifungal activity against Curvularia lunata MTCC 581 after 48 hrs; type: functional; conditions: MTCC 581, 48 h
Bacillus cereus [10] = assay: Antimicrobial activity against Bacillus cereus MTCC 7350 assessed as diameter of inhibition zone at 80 uM after 24 hrs by Kirby -Baur disc diffusion method; type: functional
Procedure, shortened: (§4)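 Kirby-Bauer disc diffusion was used. Acetone stocks (160 µM) were serially doubled down to 80, 40 and 20 µM. 4 µL of each went onto 5 mm sterile paper discs, which were dried 30 min at 50 °C. Inoculum was 1.5 × 10⁸ CFU/mL diluted to 3 × 10² CFU/mL, and 50 µL was spread on Mueller-Hinton agar. After 24 h at 37 °C the inhibition-zone diameter was measured. Ciprofloxacin served as positive control.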

Aspergillus flavus [11] = assay: Antifungal activity against Aspergillus flavus MTCC 1021 after 48 hrs; type: functional; conditions: MTCC 1021, 48 h
Staphylococcus aureus [12] = assay: Antimicrobial activity against Staphylococcus aureus ATCC 11632 assessed as diameter of inhibition zone at 80 uM after 24 hrs by Kirby -Baur disc diffusion method; type: functional; procedure, shortened: as §4
Aspergillus niger [13] = assay: Antifungal activity against Aspergillus niger MTCC 1108 after 48 hrs; type: functional; conditions: MTCC 1108, 48 h
Trichoderma viride [14] = assay: Antifungal activity against Trichoderma viride MTCC 1107 assessed as zone of inhibition at 80 uM after 48 hrs by disc diffusion method; type: functional; conditions: MTCC 1107, 48 h, read-out: IZ; procedure, shortened: as §1
Escherichia coli [15] = assay: Antimicrobial activity against Escherichia coli ATCC 35218 assessed as diameter of inhibition zone at 80 uM after 24 hrs by Kirby -Baur disc diffusion method; type: functional; procedure, shortened: as §4
Aspergillus niger [16] = assay: Antifungal activity against Aspergillus niger MTCC 1108 assessed as zone of inhibition at 40 uM after 48 hrs by disc diffusion method; type: functional; conditions: MTCC 1108, 48 h, read-out: IZ; procedure, shortened: as §1
Aspergillus flavus [17] = assay: Antifungal activity against Aspergillus flavus MTCC 1021 assessed as zone of inhibition at 80 uM after 48 hrs by disc diffusion method; type: functional; conditions: MTCC 1021, 48 h, read-out: IZ; procedure, shortened: as §1
QG-56 = assay: Cytotoxicity against human QG56 cells after 24 hrs by MTT assay; type: functional, cell-based; procedure, shortened: as §3
HCT-116 = assay: Cytotoxicity against human HCT116 cells after 24 hrs by MTT assay; type: functional, cell-based; procedure, shortened: as §3
Curvularia lunata [18] = assay: Antifungal activity against Curvularia lunata MTCC 581 assessed as zone of inhibition at 80 uM after 48 hrs by disc diffusion method; type: functional; conditions: MTCC 581, 48 h, read-out: IZ; procedure, shortened: as §1
Salmonella typhi [19] = assay: Antimicrobial activity against Salmonella typhi ATCC 23564 assessed as diameter of inhibition zone at 80 uM after 24 hrs by Kirby -Baur disc diffusion method; type: functional; conditions: Salmonella enterica subsp. enterica serovar Typhi
Trichoderma viride [20] = assay: Antifungal activity against Trichoderma viride MTCC 1107 assessed as zone of inhibition at 40 uM after 48 hrs by disc diffusion method; type: functional; conditions: MTCC 1107, 48 h, read-out: IZ; procedure, shortened: as §1
Mus musculus = assay: Antiinflammatory activity in mouse assessed as inhibition of carrageenan-induced increase in paw volume at 200 mg/kg administered 1 hr prior to carrageenan challenge measured after 3 hrs relative to control; type: functional
Procedure, shortened: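 Mice were fasted 2 h and placed in groups of five. Controls received saline i.p. Phenylbutazone was given at 100 mg/kg i.p., curcumin at 200 mg/kg i.p., and derivatives at 200 mg/kg. After 1 h, 0.1 mL of 1% carrageenan in saline was injected subplantar into the right hind paw. Paw volume was followed by plethysmometer for 3 h, and % inhibition was calculated as (Vc − Vt)/Vc × 100.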

Curvularia lunata [21] = assay: Antifungal activity against Curvularia lunata MTCC 581 assessed as zone of inhibition at 20 uM after 48 hrs by disc diffusion method; type: functional; conditions: MTCC 581, 48 h, read-out: IZ; procedure, shortened: as §1
Bacillus cereus [22] = assay: Antimicrobial activity against Bacillus cereus MTCC 7350 after 24 hrs by broth micro serial dilution method; type: functional; procedure, shortened: as §2
Pseudomonas aeruginosa [23] = assay: Antimicrobial activity against Pseudomonas aeruginosa ATCC 15499 assessed as diameter of inhibition zone at 80 uM after 24 hrs by Kirby -Baur disc diffusion method; type: functional; procedure, shortened: as §4
HeLa = assay: Cytotoxicity against human HeLa cells after 24 hrs by MTT assay; type: functional, cell-based; procedure, shortened: as §3
Salmonella typhi [24] = assay: Antimicrobial activity against Salmonella typhi ATCC 23564 after 24 hrs by broth micro serial dilution method; type: functional; conditions: Salmonella enterica subsp. enterica serovar Typhi
Aspergillus flavus [25] = assay: Antifungal activity against Aspergillus flavus MTCC 1021 assessed as zone of inhibition at 40 uM after 48 hrs by disc diffusion method; type: functional; conditions: MTCC 1021, 48 h, read-out: IZ; procedure, shortened: as §1
Aspergillus niger [26] = assay: Antifungal activity against Aspergillus niger MTCC 1108 assessed as zone of inhibition at 80 uM after 48 hrs by disc diffusion method; type: functional; conditions: MTCC 1108, 48 h, read-out: IZ; procedure, shortened: as §1

## COc1cc(/C=C/C(=O)C(/N=N/c2ccc(S(=O)(=O)Nc3ccccn3)cc2)=C(O)/C=C/c2ccc(O)c(OC)c2)ccc1O
Aspergillus flavus [1]
  zone of inhibition at 20 µM: 9 mm
Curvularia lunata [2]
  zone of inhibition at 40 µM: 13 mm
Trichoderma viride [3]
  MIC: 40 µM (≈ 25.1 µg/mL)
Aspergillus niger [4]
  zone of inhibition at 20 µM: 9 mm
Pseudomonas aeruginosa [5]
  MIC: > 80 µM
Escherichia coli [6]
  MIC: > 80 µM
Trichoderma viride [7]
  zone of inhibition at 20 µM: 10 mm
HepG2
  IC50: Not Active
Staphylococcus aureus [8]
  MIC: inactive
Curvularia lunata [9]
  MIC: 40 µM (≈ 25.1 µg/mL)
Bacillus cereus [10]
  diameter of the inhibition zone (DIZ): inactive
Aspergillus flavus [11]
  MIC: 40 µM (≈ 25.1 µg/mL)
Staphylococcus aureus [12]
  diameter of the inhibition zone (DIZ): inactive
Aspergillus niger [13]
  MIC: 40 µM (≈ 25.1 µg/mL)
Trichoderma viride [14]
  zone of inhibition at 80 µM: 17 mm
Escherichia coli [15]
  diameter of the inhibition zone (DIZ): inactive
Aspergillus niger [16]
  zone of inhibition at 40 µM: 11 mm
Aspergillus flavus [17]
  zone of inhibition at 80 µM: 13 mm
QG-56
  IC50: Not Active
HCT-116
  IC50: Not Active
Curvularia lunata [18]
  zone of inhibition at 80 µM: 17 mm
Salmonella typhi [19]
  diameter of the inhibition zone (DIZ): inactive
Trichoderma viride [20]
  zone of inhibition at 40 µM: 13 mm
Mus musculus
  inhibition in vivo at 200 mg/kg: 9.6%
Curvularia lunata [21]
  zone of inhibition at 20 µM: 10 mm
Bacillus cereus [22]
  MIC: inactive
Pseudomonas aeruginosa [23]
  diameter of the inhibition zone (DIZ): inactive
HeLa
  IC50: 100 µM
Salmonella typhi [24]
  MIC: inactive
Aspergillus flavus [25]
  zone of inhibition at 40 µM: 12 mm
Aspergillus niger [26]
  zone of inhibition at 80 µM: 14 mm
